Results reported in ChEMBL document CHEMBL5303300, “EUbOPEN Chemogenomics Library - Multiplex” (2023).
Where “and” joins values, the source holds several entries; their conditions need not be identical. Identical values can stand only once.

Legend:
U2OS = assay: Multiplex assay against U2OS; assay type: toxicity, cell-based; details: human, number of replicates 2
Outline: (§1)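 Imaging took place on a CQ1 microscope at 37°C and 5% CO2 once compound had been added to live cells stained at seeding with Hoechst33342, BioTracker Green Microtubule Cytoskeleton Dye, MitoTracker Red and Annexin V Alexa Fluor 680. CellPathfinder machine-learning gating classed cells as Hoechst high-intensity objects or normal cells, classed normal cells as having healthy, pyknosed or fragmented nuclei, and classed pyknosed cells as mitotic or apoptotic. Tubulin, mitochondrial-mass and membrane-permeability phenotypes are per cents of the healthy-nucleus cells.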

Fibroblast = assay: Multiplex assay against human fibroblast; assay type: toxicity, cell-based; details: number of replicates 2; outline: as §1
[1] = 24 h, 1 µM, compound concentration 1 uM
[2] = 24 h, 10 µM, compound concentration 10 uM
[3] = 48 h, 1 µM, compound concentration 1 uM
[4] = 48 h, 10 µM, compound concentration 10 uM
[5] = 12 h, 1 µM, compound concentration 1 uM
[6] = 12 h, 10 µM, compound concentration 10 uM

## CN(C)C/C=C/C(=O)Nc1ccc(C(=O)N2CCCC(Nc3ncc(Cl)c(-c4c[nH]c5ccccc45)n3)C2)cc1 (configuration not stated)
U2OS; [1]
  Population Pyknosed Nuclei (%): 27% and 23%
  Population Tubulin-Different-Phenotype (%): 89% and 95%
U2OS; [2]
  Population Apoptotic (%): 93% and 80%
  Population Fragmented Nuclei (%): 8% and 17%
  Population Hoechst High Intensity Objects (%): 5% and 0%
  Population Membrane Permeable-Phenotype (%): 58% and 22%
  Population Normal (%): 94% and 100%
  Population Pyknosed Nuclei (%): 80% and 43%
  Population Tubulin-Different-Phenotype (%): 76% and 100%
U2OS; [3]
  Population Apoptotic (%): 90% and 83%
  Population Fragmented Nuclei (%): 12% and 7%
  Population Healthy Nuclei (%): 74% and 75%
  Population Hoechst High Intensity Objects (%): 0%
  Population Membrane Permeable-Phenotype (%): 3% and 5%
  Population Mitochondria Different-Phenotype (%): 1% and 3%
  Population Mitotic Cells (%): 10% and 16%
  Population Normal (%): 100%
  Population Pyknosed Nuclei (%): 13% and 16%
  Population Tubulin-Different-Phenotype (%): 98% and 97%
U2OS; [4]
  Population Apoptotic (%): 92% and 69%
  Population Healthy Nuclei (%): 13% and 20%
  Population Hoechst High Intensity Objects (%): 1% and 0%
  Population Membrane Permeable-Phenotype (%): 91% and 40%
  Population Mitochondria Different-Phenotype (%): 83% and 60%
  Population Normal (%): 98% and 100%
  Population Pyknosed Nuclei (%): 79% and 52%
  Population Tubulin-Different-Phenotype (%): 100%
Fibroblast; [5]
  Population Apoptotic (%): 40% and 56%
  Population Fragmented Nuclei (%): 10% and 12%
  Population Healthy Nuclei (%): 68% and 67%
  Population Hoechst High Intensity Objects (%): 0%
  Population Membrane Permeable-Phenotype (%): 3% and 5%
  Population Mitochondria Different-Phenotype (%): 0% and 2%
  Population Mitotic Cells (%): 59% and 43%
  Population Normal (%): 99% and 100%
  Population Pyknosed Nuclei (%): 21% and 20%
  Population Tubulin-Different-Phenotype (%): 11% and 13%
  Total Cell Count: 174 and 157
Fibroblast; [6]
  Population Apoptotic (%): 63% and 53%
  Population Fragmented Nuclei (%): 10% and 20%
  Population Healthy Nuclei (%): 42% and 50%
  Population Hoechst High Intensity Objects (%): 0%
  Population Membrane Permeable-Phenotype (%): 0% and 9%
  Population Mitochondria Different-Phenotype (%): 21% and 24%
  Population Mitotic Cells (%): 36% and 46%
  Population Normal (%): 99%
  Population Pyknosed Nuclei (%): 46% and 29%
  Population Tubulin-Different-Phenotype (%): 78% and 70%
  Total Cell Count: 131 and 175
Fibroblast; [1]
  Population Apoptotic (%): 76% and 71%
  Population Fragmented Nuclei (%): 17% and 12%
  Population Healthy Nuclei (%): 49% and 56%
  Population Hoechst High Intensity Objects (%): 0%
  Population Membrane Permeable-Phenotype (%): 10% and 8%
  Population Mitochondria Different-Phenotype (%): 2% and 1%
  Population Mitotic Cells (%): 23% and 28%
  Population Normal (%): 100%
  Population Pyknosed Nuclei (%): 33% and 31%
  Population Tubulin-Different-Phenotype (%): 18% and 19%
  Total Cell Count: 151 and 166
Fibroblast; [2]
  Population Apoptotic (%): 78% and 64%
  Population Fragmented Nuclei (%): 8% and 14%
  Population Healthy Nuclei (%): 30% and 41%
  Population Hoechst High Intensity Objects (%): 1%
  Population Membrane Permeable-Phenotype (%): 2% and 8%
  Population Mitochondria Different-Phenotype (%): 43% and 36%
  Population Mitotic Cells (%): 21% and 35%
  Population Normal (%): 98%
  Population Pyknosed Nuclei (%): 61% and 43%
  Population Tubulin-Different-Phenotype (%): 72% and 71%
  Total Cell Count: 125 and 173
Fibroblast; [3]
  Population Apoptotic (%): 79% and 85%
  Population Fragmented Nuclei (%): 11% and 14%
  Population Healthy Nuclei (%): 47% and 50%
  Population Hoechst High Intensity Objects (%): 0%
  Population Membrane Permeable-Phenotype (%): 19% and 17%
  Population Mitochondria Different-Phenotype (%): 1% and 5%
  Population Mitotic Cells (%): 20% and 14%
  Population Normal (%): 100% and 99%
  Population Pyknosed Nuclei (%): 41% and 35%
  Population Tubulin-Different-Phenotype (%): 27% and 20%
  Total Cell Count: 161 and 139
Fibroblast; [4]
  Population Apoptotic (%): 92% and 87%
  Population Fragmented Nuclei (%): 11% and 14%
  Population Healthy Nuclei (%): 15% and 21%
  Population Hoechst High Intensity Objects (%): 0%
  Population Mitochondria Different-Phenotype (%): 22% and 28%
  Population Mitotic Cells (%): 7% and 12%
  Population Normal (%): 99%
  Population Pyknosed Nuclei (%): 73% and 63%
  Population Tubulin-Different-Phenotype (%): 83% and 74%
  Total Cell Count: 117 and 161
